Drawing on ChEMBL document CHEMBL4513216, “Probing the Open Global Health Chemical Diversity Library for Multistage-Active Starting Points for Next-Generation Antimalarials” (ACS Infect Dis, 2020), this text covers cytotoxicity for 96 compounds.

This data set in a line: Toxicity liver stage against HepG2, at 10uM. The data set is classed as cell-based. Also on record: test concentration 10 uM, cell line HepG2-A16-CD81EGFP. Particulars: human, HepG2-A16-CD81EGFP cells; read-out: INHIBITION
The method in brief:
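Uninfected HepG2-A16-CD81EGFP cells, 3 × 10^3 per well, 1536-well, plated on prespotted compound at 10 μM final, parasite-free screening media added to match infected plates; puromycin 10 μM positive, DMSO 0.5% negative; run in parallel with 48 h PbLuc assay at 37 °C, 5% CO2; viability by CellTiter-Glo luminescence, normalized to controls.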
Consider `CCOC(=O)CNC(=O)c1cccnc1Oc1ccc(Cl)cc1`, for which the cytotoxicity at 10 µM was determined as 1.63%. The same measure for `Cc1nc(N2CCN(C)CC2)ncc1C(=O)N1CCN(C)CC1`: 3.85%; for `COc1ccc(C(=O)N2CC(=O)N(C3CCC3)CC(O)C2)cc1OC` (stereo unspecified): 4.35%; for `Cc1ccc(C)c(S(=O)(=O)NCCNc2ccc(-n3cccc3)nn2)c1`: 1.77%. On to `CCn1cc2c(n1)C(COCC1CC1)CN(C(=O)c1cnoc1C)C2` (stereo unspecified), for which the cytotoxicity at 10 µM was determined as 17.5%. As to `CN(C)CC(=O)N1CCc2ncnc(-c3ccoc3)c2CC1`, the cytotoxicity at 10 µM is -7.36%. In the case of `O=C(NCCc1ccccc1)N1CC[C@@H]2CNS(=O)(=O)[C@@H]2CC1`, the cytotoxicity at 10 µM was -5.12%. Next, `O=C(c1cc2c(s1)CCN2C(=O)C1CC1)N1CCCC1`: 2.62%; `Cc1nnc([C@@H]2CC[C@@H]3[C@@H](CCN3C3CCC3)O2)o1`: 8.19%. As for `Cc1nnc([C@@]23CCO[C@@H]2CCN(S(C)(=O)=O)C3)o1`, the cytotoxicity at 10 µM came to 9.16%. `Cc1ccc(CN2CC[C@H]3OCC[C@@]3(C(=O)N3CCCO3)C2)s1`: the cytotoxicity at 10 µM was determined as 2.08%. Regarding `O=C(Cc1ccc2c(c1)OCC2)Nc1nn[nH]n1`, the cytotoxicity at 10 µM was found to be 0.548%. Next, `CN(CC1CC1)c1ccc2ccc(C(=O)NCCN3CCOCC3)cn12`: 5.57%; `CC(C)CN1CCC2(CCN(Cc3ccsc3)CC2)C1=O`: 5.24%.

In the case of `Cc1nc([C@@H]2C[C@@H]3CCN(C(=O)c4occc4C)C[C@H]3O2)no1`, the cytotoxicity at 10 µM was -1.04%. The same measure for `CCn1ccc(NC(=O)CN2C(=O)C(C)(C)c3ccccc32)n1`: -16.9%; for `CCC(c1ccccc1)c1nn2c(CN(CC)CC)nnc2s1` (stereo unspecified): 7.79%. The same measure for `CC1(c2ncc(CN3CCN(c4ncccn4)CC3)cn2)CCCCO1` (stereo unspecified): 1.16%; for `c1cnc(Nc2ccc(C3CCCCN3Cc3ccncc3)cn2)nc1` (stereo unspecified): -1.57%.

Consider `CCNC(=O)C1(Cc2cc(-c3ccc(C)cc3)no2)CCCN(C)C1` (stereo unspecified), for which the cytotoxicity at 10 µM came out at 7.9%. Next, `CNC(=O)C1CN(c2ccnc(C)n2)CCN(C2CCOCC2)C1` (stereo unspecified): -0.762%. For the compound `COCC(=O)N1CCCCC1c1nc(C)c2c(n1)N(CC1CC1)C(=O)C2` (stereo unspecified), the cytotoxicity at 10 µM stood at 10.5%.

Consider `O=C(O)c1ccccc1-n1cnc(CN2CCCc3ccccc32)c1`, for which the cytotoxicity at 10 µM amounted to 6.58%. Next, `CN(C)C(=O)Cn1c(C2CC2)c(CN2CCSCC2)c2cccnc21`: 4.06%; `Cc1cc(-c2c[nH]nc2C2CCCCN2C(=O)c2ccccc2)on1` (stereo unspecified): 7.9%; `Nc1nccc(C2CCCN(CC3CC3)C2)n1` (stereo unspecified): 0.631%. As for `c1cnc(N2CCC(c3cc4cccnc4[nH]3)CC2)nc1`, the cytotoxicity at 10 µM was -7.28%. The same measure for `COCCC(=O)N1CCCC1c1nc(O)cc(C(C)C)n1` (stereo unspecified): -26.4%; for `CC(C)c1cc(O)nc(C2CCCN2C(=O)C(C)(C)C)n1` (stereo unspecified): -17.8%.

With `OCCN1CCC(c2cncc(-c3cccc(Cl)c3)n2)CC1`, the cytotoxicity at 10 µM was -31.7%. Next, `Cc1cc(CN2CCC(O)(Cn3ccc4ncccc43)CC2)c(C)s1`: -16.1%; `Cc1cc(C2CCCN(C(=O)c3cccnc3)C2)ccn1` (stereo unspecified): -21.3%; `CC(C)(C)C(=O)N1CCC(c2nc(O)cc(-c3ccccn3)n2)CC1`: -1.13%. Next, `CN(Cc1ccc(F)cc1)CC1(O)CCN(C(=O)c2ccccc2)C1` (stereo unspecified): -1.7%.

Regarding `Oc1nc(N2CCOCC2)nc2c1CCN(Cc1cccnc1)CC2`, the cytotoxicity at 10 µM was -3.71%.

Regarding `CCn1cc(CNC(C)c2noc(-c3ccc(Cl)cc3)n2)cn1` (stereo unspecified), the cytotoxicity at 10 µM came out at 3.63%. Next, `Cn1ccc(CS(=O)(=O)Cc2cccc(F)c2)cc1=O`: 6.83%; `Cc1ncc(C(=O)N2CCCC2c2c(C)nn(C)c2C)s1` (stereo unspecified): 1.51%; `CCC(C)(C)N(C)CCOc1cccc(S(C)(=O)=O)c1`: -8.42%. The same measure for `CCN1CCN2CCCN(S(=O)(=O)c3ccc(S(C)(=O)=O)cc3)C2C1=O` (stereo unspecified): 5.36%; for `Cc1noc(CCCC(=O)NCC(c2ccco2)N2CCCC2)n1` (stereo unspecified): -0.363%; for `Cc1cnn(CCC(=O)NS(=O)(=O)N2CCCc3ccccc32)c1`: 9.73%. The same measure for `Cc1cc(C(=O)OCC2CCCN2C(N)=O)c(C)o1` (stereo unspecified): 6.72%. Take `O=C(Cc1ccc2c(c1)CCO2)Nc1ccc(-n2cncn2)nc1`: the cytotoxicity at 10 µM was found to be 3.62%. `COC(=O)C1CN(Cc2ccccc2C(C)(C)C#N)CCO1` (stereo unspecified): the cytotoxicity at 10 µM is -1.78%. For `Cc1cnc(CN(C)C2CCN(Cc3cnc(C)s3)C2)o1` (stereo unspecified), the cytotoxicity at 10 µM is -0.0499%. For the compound `Cc1cnn(CCNCC(O)c2ccc(C(F)(F)F)cc2)c1` (stereo unspecified), the cytotoxicity at 10 µM is 4.48%. Next, `CC(C)Oc1ncc(C(=O)N2CCCC(C(=O)O)C2)cc1Cl` (stereo unspecified): -6.94%. Next, `O=C(CN1CCCCC1Cn1cncn1)Nc1ccncc1` (stereo unspecified): 11.2%. Next, `c1cncc(CN(Cc2ccc(-n3ccnc3)cc2)CC2CCCO2)c1` (stereo unspecified): -0.242%; `Cc1cnn(CC2CCCN2C(=O)c2ccc3c(c2)nnn3C)c1` (stereo unspecified): 18.4%. As for `Cc1noc(C(C)Nc2ccc(N3CCOCC3)cc2C)n1` (stereo unspecified), the cytotoxicity at 10 µM is -3.92%. As to `CC(NCC1CCN(CCO)CC1)c1ccc(Cl)cc1` (stereo unspecified), the cytotoxicity at 10 µM is -9.12%. Next, `Cc1nnc(CN(C)CCCOc2ccc(Cl)cc2)o1`: -1.69%.

In the case of `Cn1nc(Br)c2c(NCCSCCCO)ncnc21`, the cytotoxicity at 10 µM amounted to 14.5%. Next, `O=C(c1ccc(=O)[nH]n1)N(CCO)Cc1cc(Br)ccc1F`: 7.56%; `COc1ccc(OC)c(-n2nnnc2SCC2CCCN(C)C2)c1` (stereo unspecified): 1.28%; `CC(Cc1cccc(F)c1)NCc1cnc(N2CCN(C)CC2)nc1` (stereo unspecified): -5.44%. Next, `N#Cc1ccc(F)c(CN2CCNC(=O)C2c2cccs2)c1` (stereo unspecified): 11.5%; `CC(C)CC(C)NCCCN1CCCN(C)CC1` (stereo unspecified): 24.7%; `CC(C)CNC(=O)Nc1ccc(CN2CCOC2=O)cc1`: 10.2%. The same measure for `CCOCC1CN(S(=O)(=O)Cc2ccccc2)Cc2nccn2C1` (stereo unspecified): -105%. As to `CCC1=N[C@@]2(CC[C@@H]3CN(CC)C[C@@H]32)C(=O)N1C`, the cytotoxicity at 10 µM is -102%. The same measure for `COCC(=O)N1CC[C@]2(O)CCN(Cc3cccnc3OC)C[C@@H]2C1`: 8.72%. Next, `CCCc1ccc(C(=O)N2CCc3c(nc(N(C)C)[nH]c3=O)C2)cc1`: 8.7%; `CCc1cc(NC2CCS(=O)(=O)CC2)nc(N2CCCCC2)n1`: -15.8%. Next, `COc1cccc(OCC2CCCN(C(=O)c3ccc(N)nc3)C2)c1` (stereo unspecified): 3.37%; `O=C(CCn1cnnn1)N1CCCC(CO)(CCCc2ccccc2)C1` (stereo unspecified): 2.74%.

For `CC(C)c1cc(=O)[nH]c(-c2ccccc2CN2CCCCCC2)n1`, the cytotoxicity at 10 µM was -2.1%. With `COc1ccc(F)c(-c2cc(C)nc(N)n2)c1`, the cytotoxicity at 10 µM came to 5.47%. The same measure for `COC(=O)c1cc(C)nc(N2CCN(Cc3cc(C(C)C)no3)CC2)n1`: 3.29%; for `OCCn1ncc2c1CN(CC1CCOc3ccccc3C1)C2` (stereo unspecified): -5.35%. Next, `Cc1nccn1Cc1nnc(C2CCCN(Cc3cccnc3)C2)n1C` (stereo unspecified): -6.15%; `O=C(O)c1cc(S(=O)(=O)N2CCOc3ccccc32)cc(Cl)c1Cl`: -4.36%; `COc1cc(C)nc(N2CCN(C(=O)COCC3CC3)CC2)n1`: -5.92%. The same measure for `O=C(O)c1c[nH]c2cc(NS(=O)(=O)c3cccc(Cl)c3F)ccc12`: -10.5%; for `Cc1ccc(C(=O)N2CCN(CCC(C)(C)C)CC2)c(=O)[nH]1`: -6.95%; for `NC(=O)CC1CCN(C(=O)CCOc2ccc(Cl)cc2)CC1`: -7.98%. Regarding `CCCNC(=O)CN1CCN(Cc2csc(C(C)(C)C)n2)CC1`, the cytotoxicity at 10 µM is -7.88%. Next, `COc1cccc(Nc2nc(C3CCNCC3)c3sc(C)c(C)n23)c1`: 4.24%; `COc1ccc(C(CNS(=O)(=O)c2cn(C)nc2C)N2CCCC2)cc1` (stereo unspecified): 4.11%; `Cc1cccc(CS(=O)(=O)c2nnc([C@@H](N)Cc3ccccc3)o2)c1`: 7.09%. Take `CCCS(=O)(=O)N1CCn2cc(CNc3ccccn3)nc2C1`: the cytotoxicity at 10 µM is 9.1%. Regarding `COCCN1CCC12CCN(C(=O)Cc1cccs1)C2` (stereo unspecified), the cytotoxicity at 10 µM was determined as 7.89%. The same measure for `O=C(c1cscn1)N1CCc2ncc(CN3CCCC3)n2CC1`: -111%; for `c1cnc(N2CCO[C@H]3CN(Cc4csnn4)C[C@H]32)cn1`: 4.23%. Next, `CC(C)N1CCC2(CCCN(C(=O)c3cncn3C)C2)CC1`: -0.0499%. In the case of `O=C(c1cnccn1)N1CC2(CCN(Cc3ccsc3)C2)C1`, the cytotoxicity at 10 µM was -4.23%. `CC(C)N(C)C[C@H]1OC[C@@H]2CCN(Cc3cccc(C#N)c3)C[C@@H]21`: the cytotoxicity at 10 µM came out at 9.28%. Next, `c1csc(CN2CCC3(CC2)CCN(CC2CC2)CC3)n1`: 3.17%. `CN1CCCn2c(nc(CNS(=O)(=O)C3CC3)cc2=O)C1`: the cytotoxicity at 10 µM turned out to be 5.92%. The same measure for `Cc1cccc(C(=O)N2C[C@@H]3CCN(c4cccnc4)C[C@@H]3C2)c1`: 3.76%; for `Clc1ccccc1CN1CCc2nc(C3CCNCC3)ncc2C1`: -36.6%; for `CN(C)CCOCc1ncn2c1CN(c1ncc(F)cn1)CCC2`: 15%. The same measure for `COCCN1CCN(Cc2ccco2)Cc2ccc(C)nc21`: 0.657%. The same measure for `COc1ccc(F)cc1C(=O)N1C[C@H]2CC(OC)C[C@H]2C1` (stereo partly specified): -2.19%.
